In ChEMBL document CHEMBL1134383, “Synthesis and pharmacology of 3-isoxazolol amino acids as selective antagonists at group I metabotropic glutamic acid receptors” (J Med Chem, 2001):

What was measured:
[1] = target: Glutamate receptor ionotropic, AMPA (Rattus norvegicus, UniProt P19490+P19491+P19492+P19493); assay: Binding affinity for AMPA receptor using [3H]AMPA; format: protein-complex assay
Method in brief: (§1)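 Radioligand displacement using [3H]AMPA (AMPA), [3H]KA (kainate) or [3H]CPP (NMDA) on membrane preparations. Mean ± SEM of at least three independent results; one value estimated. Low-solubility compounds tested only at 200 μM.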

[2] = target: Glutamate receptor ionotropic, kainate; assay: Binding affinity for Ionotropic glutamate receptor kainate by [3H]-kainic acid displacement; format: protein-complex assay, Rattus norvegicus; method in brief: as §1
Glutamate NMDA receptor = assay: Displacement of [3H]CPP from NMDA receptor; format: protein-complex assay, Rattus norvegicus; method in brief: as §1
Rattus norvegicus = organism: Rattus norvegicus; assay: Excitatory activity in the rat cortical slice model.; format: functional, organism-based
Method in brief: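 Rat cortical slice depolarizations evoked by excitatory amino acids; agonists applied 90 s at each concentration, with receptor selectivity checked using NBQX (AMPA) or CPP (NMDA). Poorly soluble compounds tested up to 200 μM.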

[3] = target: Metabotropic glutamate receptor 4 (Homo sapiens) (UniProt Q14833); assay: Antagonist activity against mGlu 4a receptor in chinese hamster ovary cells using secondary messanger assay determined; format: functional, cell-based; conditions: Cricetulus griseus
Chain of Metabotropic glutamate receptor 4 (Homo sapiens) (Q14833 whole entry): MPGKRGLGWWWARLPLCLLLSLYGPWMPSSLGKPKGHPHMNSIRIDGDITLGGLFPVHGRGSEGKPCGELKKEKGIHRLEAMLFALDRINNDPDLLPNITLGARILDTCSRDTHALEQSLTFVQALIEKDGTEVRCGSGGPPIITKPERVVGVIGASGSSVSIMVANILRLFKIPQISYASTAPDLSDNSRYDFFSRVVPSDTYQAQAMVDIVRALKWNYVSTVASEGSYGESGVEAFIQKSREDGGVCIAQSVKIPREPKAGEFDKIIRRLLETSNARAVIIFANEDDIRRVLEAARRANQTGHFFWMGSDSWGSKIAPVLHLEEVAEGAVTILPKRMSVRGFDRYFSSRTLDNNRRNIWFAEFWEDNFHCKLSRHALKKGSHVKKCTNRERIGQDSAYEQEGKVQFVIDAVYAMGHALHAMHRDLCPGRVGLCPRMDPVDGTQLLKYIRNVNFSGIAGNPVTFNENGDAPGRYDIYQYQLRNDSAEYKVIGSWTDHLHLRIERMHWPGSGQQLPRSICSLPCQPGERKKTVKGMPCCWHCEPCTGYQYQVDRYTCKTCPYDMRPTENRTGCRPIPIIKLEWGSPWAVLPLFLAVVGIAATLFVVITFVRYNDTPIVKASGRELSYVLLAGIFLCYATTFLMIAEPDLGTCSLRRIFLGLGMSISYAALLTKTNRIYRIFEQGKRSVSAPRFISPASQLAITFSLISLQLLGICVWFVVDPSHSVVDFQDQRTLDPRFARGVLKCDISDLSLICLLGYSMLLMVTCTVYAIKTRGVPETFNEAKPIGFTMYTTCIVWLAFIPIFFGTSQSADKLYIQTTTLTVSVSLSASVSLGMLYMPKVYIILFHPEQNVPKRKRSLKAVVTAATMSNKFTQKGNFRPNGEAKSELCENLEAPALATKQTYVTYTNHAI
Method in brief: (§2)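 Cloned mGluRs measured with second-messenger assays; group I (mGlu1α, mGlu5α), mGlu2 and mGlu4α tested. Compounds tested for agonist and antagonist activity at 1 mM unless otherwise stated. Mean ± SEM of at least two independent results; some values estimated from partial concentration–response curves.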

[4] = target: Metabotropic glutamate receptor 2 (Homo sapiens) (UniProt Q14416); assay: Antagonist activity against mGlu 2 receptor in chinese hamster ovary cells using secondary messanger assay determined; format: functional, cell-based; conditions: Cricetulus griseus; method in brief: as §2
Chain of Metabotropic glutamate receptor 2 (Homo sapiens) (Q14416 19-872 limits assumed): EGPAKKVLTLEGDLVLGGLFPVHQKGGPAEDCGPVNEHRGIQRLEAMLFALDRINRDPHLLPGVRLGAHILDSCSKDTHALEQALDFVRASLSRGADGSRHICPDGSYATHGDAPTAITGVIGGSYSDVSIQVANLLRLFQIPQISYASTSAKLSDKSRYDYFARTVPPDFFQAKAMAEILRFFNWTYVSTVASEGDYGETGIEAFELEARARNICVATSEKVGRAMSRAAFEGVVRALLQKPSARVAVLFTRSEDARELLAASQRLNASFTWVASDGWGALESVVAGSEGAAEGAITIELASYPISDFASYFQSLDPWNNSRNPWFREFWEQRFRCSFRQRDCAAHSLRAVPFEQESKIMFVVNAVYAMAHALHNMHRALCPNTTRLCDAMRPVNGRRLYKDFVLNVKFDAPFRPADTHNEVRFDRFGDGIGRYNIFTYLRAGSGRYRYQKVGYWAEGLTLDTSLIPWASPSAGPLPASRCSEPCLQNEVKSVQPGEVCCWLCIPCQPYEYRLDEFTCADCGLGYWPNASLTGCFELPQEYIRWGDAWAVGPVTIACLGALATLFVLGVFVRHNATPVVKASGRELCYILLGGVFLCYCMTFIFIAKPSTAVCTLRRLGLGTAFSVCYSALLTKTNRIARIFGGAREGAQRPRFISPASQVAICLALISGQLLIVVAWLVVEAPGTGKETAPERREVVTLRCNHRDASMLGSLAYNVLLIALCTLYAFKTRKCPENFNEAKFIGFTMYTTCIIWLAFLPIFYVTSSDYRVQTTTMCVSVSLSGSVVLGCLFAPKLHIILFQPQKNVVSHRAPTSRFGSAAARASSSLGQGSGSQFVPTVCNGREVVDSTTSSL

[5] = target: Metabotropic glutamate receptor 1 (Homo sapiens) (UniProt Q13255); assay: Antagonist activity against mGlu1-alpha receptor in chinese hamster ovary cells using secondary messanger assay determined; format: functional, cell-based; conditions: Cricetulus griseus; method in brief: as §2
Chain of Metabotropic glutamate receptor 1 (Homo sapiens) (Q13255 19-1194 limits assumed): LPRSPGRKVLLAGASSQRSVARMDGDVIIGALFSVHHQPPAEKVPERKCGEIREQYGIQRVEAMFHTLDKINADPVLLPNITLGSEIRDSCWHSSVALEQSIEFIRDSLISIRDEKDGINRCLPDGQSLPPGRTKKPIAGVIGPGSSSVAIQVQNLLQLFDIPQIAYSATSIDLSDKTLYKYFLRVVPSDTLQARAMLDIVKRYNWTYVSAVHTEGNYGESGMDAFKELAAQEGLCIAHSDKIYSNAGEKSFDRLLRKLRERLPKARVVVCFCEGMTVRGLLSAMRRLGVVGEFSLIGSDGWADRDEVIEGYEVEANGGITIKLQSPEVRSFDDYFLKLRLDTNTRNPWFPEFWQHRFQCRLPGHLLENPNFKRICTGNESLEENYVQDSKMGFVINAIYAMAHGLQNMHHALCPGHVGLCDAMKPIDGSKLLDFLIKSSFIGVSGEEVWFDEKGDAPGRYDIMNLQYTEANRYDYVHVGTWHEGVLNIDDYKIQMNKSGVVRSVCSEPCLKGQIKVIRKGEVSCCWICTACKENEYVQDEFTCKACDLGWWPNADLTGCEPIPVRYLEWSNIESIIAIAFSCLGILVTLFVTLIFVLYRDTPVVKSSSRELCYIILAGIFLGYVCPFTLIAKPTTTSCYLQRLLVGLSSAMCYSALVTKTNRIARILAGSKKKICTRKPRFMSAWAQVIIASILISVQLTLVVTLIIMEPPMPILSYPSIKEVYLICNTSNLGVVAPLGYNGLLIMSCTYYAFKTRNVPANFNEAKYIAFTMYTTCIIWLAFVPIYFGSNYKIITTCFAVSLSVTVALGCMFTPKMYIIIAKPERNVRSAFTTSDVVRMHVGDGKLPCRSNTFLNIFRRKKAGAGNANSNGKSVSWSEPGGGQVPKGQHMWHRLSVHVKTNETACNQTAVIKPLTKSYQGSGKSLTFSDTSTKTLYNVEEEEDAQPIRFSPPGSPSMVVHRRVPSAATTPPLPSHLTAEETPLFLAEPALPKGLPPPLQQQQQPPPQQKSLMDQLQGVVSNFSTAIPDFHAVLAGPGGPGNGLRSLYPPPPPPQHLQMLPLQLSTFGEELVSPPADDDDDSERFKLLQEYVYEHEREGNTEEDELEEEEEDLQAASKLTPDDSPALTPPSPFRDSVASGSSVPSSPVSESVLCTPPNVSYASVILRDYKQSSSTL

[6] = target: Metabotropic glutamate receptor 5 (Homo sapiens) (UniProt P41594); assay: Antagonist activity against mGlu 5a receptor in chinese hamster ovary cells using secondary messanger assay determined; format: functional, cell-based; conditions: Cricetulus griseus; method in brief: as §2
Chain of Metabotropic glutamate receptor 5 (Homo sapiens) (P41594 21-1212 limits assumed): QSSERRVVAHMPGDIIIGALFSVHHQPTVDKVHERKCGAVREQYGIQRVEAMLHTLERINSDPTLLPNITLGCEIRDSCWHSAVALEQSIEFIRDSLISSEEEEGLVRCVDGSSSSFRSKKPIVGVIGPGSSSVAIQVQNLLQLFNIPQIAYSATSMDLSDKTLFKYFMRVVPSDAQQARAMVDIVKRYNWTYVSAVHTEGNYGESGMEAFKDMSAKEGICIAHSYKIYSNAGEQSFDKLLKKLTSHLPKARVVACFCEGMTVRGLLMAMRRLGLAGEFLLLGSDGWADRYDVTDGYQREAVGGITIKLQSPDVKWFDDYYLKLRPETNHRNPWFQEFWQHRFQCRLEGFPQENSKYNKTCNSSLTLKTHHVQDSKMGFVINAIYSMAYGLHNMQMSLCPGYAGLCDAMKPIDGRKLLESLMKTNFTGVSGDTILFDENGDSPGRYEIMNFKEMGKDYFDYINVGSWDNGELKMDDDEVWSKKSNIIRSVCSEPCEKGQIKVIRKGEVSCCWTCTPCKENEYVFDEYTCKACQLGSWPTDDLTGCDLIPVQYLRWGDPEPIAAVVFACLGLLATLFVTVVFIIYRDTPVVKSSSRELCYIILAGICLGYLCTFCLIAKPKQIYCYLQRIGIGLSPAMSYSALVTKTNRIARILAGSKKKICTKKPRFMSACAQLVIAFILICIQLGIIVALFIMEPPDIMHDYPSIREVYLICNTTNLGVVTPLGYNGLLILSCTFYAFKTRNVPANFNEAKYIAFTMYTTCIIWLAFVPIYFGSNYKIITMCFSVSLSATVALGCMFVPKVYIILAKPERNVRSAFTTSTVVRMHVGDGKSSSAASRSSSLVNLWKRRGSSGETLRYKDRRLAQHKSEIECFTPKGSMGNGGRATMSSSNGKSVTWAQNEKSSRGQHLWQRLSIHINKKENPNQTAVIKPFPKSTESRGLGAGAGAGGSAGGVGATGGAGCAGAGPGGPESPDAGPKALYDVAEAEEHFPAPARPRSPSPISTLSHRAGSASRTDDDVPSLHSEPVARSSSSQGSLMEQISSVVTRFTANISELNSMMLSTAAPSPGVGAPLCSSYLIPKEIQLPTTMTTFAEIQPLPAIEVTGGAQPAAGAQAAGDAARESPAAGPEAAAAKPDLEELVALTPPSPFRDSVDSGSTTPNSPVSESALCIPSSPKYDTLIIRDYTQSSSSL

Compound | IC50 [1] | IC50 [2] | IC50 (Glutamate NMDA receptor) | EC50 (Rattus norvegicus) | Kb [3] | Kb [4] | Kb [5] | Kb [6]
N[C@@H](Cc1cc(=O)[nH]o1)C(=O)O | 0.8 µM | > 100 µM | > 100 µM | 330 µM |  |  |  | 
CCCCCCc1c(O)noc1C[C@@H](N)C(=O)O | > 100 µM | > 100 µM | > 100 µM | > 1000 µM |  |  |  | 
CCCCCc1c(O)noc1CC(N)C(=O)O (stereo not drawn) | 11 µM | > 100 µM | > 100 µM | 630 µM |  |  |  | 
N[C@@H](Cc1onc(O)c1-c1ccccc1)C(=O)O | 23 µM | > 100 µM | > 100 µM | 395 µM |  |  |  | 
N[C@H](Cc1onc(O)c1-c1ccccc1)C(=O)O | > 100 µM | > 100 µM | 31 µM | > 1000 µM |  |  |  | 
CCCCc1c(O)noc1C[C@H](N)C(=O)O |  |  |  |  |  |  |  | 97 µM
Cc1c(O)noc1CC(N)C(=O)O (stereo not drawn) | 0.32 µM |  |  | 18 µM |  |  |  | 

Results, then the molecule that gave them:

IC50 [1] | IC50 [2] | IC50 (Glutamate NMDA receptor) | EC50 (Rattus norvegicus) | Kb [3] | Kb [4] | Kb [5] | Kb [6] | Compound
 |  |  | > 500 µM | > 100 µM | > 100 µM | > 100 µM |  | CCCCCCCCc1c(O)noc1CC(N)C(=O)O (stereo not drawn)
> 100 µM | > 100 µM | > 100 µM | > 500 µM |  |  |  |  | CCCCCCCc1c(O)noc1CC(N)C(=O)O (stereo not drawn)
39 µM | > 100 µM | > 100 µM | 590 µM |  |  |  |  | NC(Cc1onc(O)c1-c1ccccc1)C(=O)O (stereo not drawn)
> 100 µM | > 100 µM | > 100 µM | > 1000 µM |  |  | 30 µM | 61 µM | CCCCCCc1c(O)noc1C[C@H](N)C(=O)O
0.48 µM | > 100 µM | > 100 µM |  |  |  |  |  | CCCCc1c(C[C@H](N)C(=O)O)o[nH]c1=O
> 100 µM | > 100 µM | > 100 µM | > 1000 µM |  |  |  |  | CCCCCCc1c(O)noc1CC(N)C(=O)O (stereo not drawn)
